# M1 antag: antagonists of rat M1 muscarinic receptor; Muscarinic acetylcholine receptor M1 (Rattus norvegicus), P08482; CHO-M1 cells, Fluo-4 calcium, ACh EC80 antagonist mode; hits give low values; B-score at 10 µM; 3.4% of 64,000 active; AID 628, 2007;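 active = calcium fluorescence response, raw or row-and-column corrected B-score, differing from the plate sample mean either way at a set confidence level, mostly lower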
# Target sequence (P08482 whole entry, looked up): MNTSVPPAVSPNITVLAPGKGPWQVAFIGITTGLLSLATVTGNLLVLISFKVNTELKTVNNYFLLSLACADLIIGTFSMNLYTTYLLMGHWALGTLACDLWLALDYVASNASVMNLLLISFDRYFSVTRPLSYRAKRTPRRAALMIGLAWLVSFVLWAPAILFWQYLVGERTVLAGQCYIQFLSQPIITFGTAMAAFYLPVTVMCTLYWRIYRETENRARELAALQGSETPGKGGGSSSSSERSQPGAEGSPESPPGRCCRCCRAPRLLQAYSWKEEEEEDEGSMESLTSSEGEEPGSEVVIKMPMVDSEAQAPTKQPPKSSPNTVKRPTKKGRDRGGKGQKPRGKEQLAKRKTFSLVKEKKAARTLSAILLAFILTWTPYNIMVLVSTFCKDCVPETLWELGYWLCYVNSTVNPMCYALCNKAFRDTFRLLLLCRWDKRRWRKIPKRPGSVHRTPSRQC
# DAT uptake mod: changed hDAT dopamine uptake under cocaine IC80, either direction, primary screen, cocaine antagonist project, cell-based, LLC-PK1 hDAT, [14C]-dopamine uptake, MLSMR; 1.3% of 110,000 active; LLC-PK1 hDAT cells, [14C]-dopamine uptake with cocaine IC80; actives deviate in either direction; B-score at 10 µM; Sodium-dependent dopamine transporter (Homo sapiens), Q01959;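 active = Z score or B-score, a plate-position-corrected score, falls beyond the plate's 99.7% confidence bounds, in either direction; inactive = both scores lie inside the 99.7% bounds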
# D1 mod: D1 CRE-luciferase signal change, two-sided – cell-based, HEK293 D1, dopamine EC30, D1 allosteric modulator project, primary screen | D(1A) dopamine receptor (Homo sapiens), P21728 | dopamine EC30 potentiation; actives deviate in either direction | B-score at 10 µM | 5.9% of 58,000 active | AID 641, 2007;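 active = luminescence count or its row- and column-corrected plate score outside the 99.7% band of the plate's sample wells, on either side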
# HEK293 NFkB inh: inhibitors of PMA/ionomycin-induced NF-kB reporter, primary screen, antigen receptor NF-kB inhibitor project, cell-based, HEK-293 luciferase reporter, luminescence | inhibition, % at 3 µM | HEK-293 NF-kB luciferase reporter | AID 465, 2006 | 0.21% of 62,000 active;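 active = inhibition above the mean of all tested compounds plus 3 SD, cut at about 40% in these data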
#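 Material: HEK-293 cells with stable firefly luciferase reporter driven by four HIV NF-kB elements / Also added: PMA plus ionomycin mix as NF-kB-activating stimulus / Compound dosing: 3 µM once, 0.30% DMSO / Times: 1 h pretreatment, 16 h stimulation, 37 °C / Signal: luminescence / Evaluation: per-plate % inhibition versus controls / Benchmarks: DMSO and 10 µM reference inhibitor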
# M1 ag: M1 muscarinic receptor agonists, primary screen, CHO-M1 cells, Fluo-4 calcium, agonist mode; 3% of 64,000 active; B-score at 10 µM; Muscarinic acetylcholine receptor M1; Fluo-4 calcium fluorescence; hits give high values;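 active = fluorescence rise, raw or as B-score row- and column-corrected plate score, outside the 99.7% band of its plate's samples, either direction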
# BAP1 inh: inhibitors of BAP1 deubiquitinase, primary screen, biochemical, Ub-AMC fluorescence, kinetic; calls only at 20 µM; Ubiquitin carboxyl-terminal hydrolase BAP1 (Homo sapiens), Q92560; AID 436, 2006; recombinant BAP1, Ub-AMC hydrolysis fluorescence kinetic; hits give low values; 0.48% of 72,000 active;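 active = activity remaining at or below 50% of control, provided the compound also passes the data quality filters; inactive = the rest, including low values that fail the filters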
# D1 PAM confirm: D1 receptor positive allosteric modulators, retest, confirmation, cell-based, HEK293 D1, CRE-luciferase, duplicate | dopamine EC30 potentiation; hits give high values | shares compounds with D1 mod | 88% of 2,200 active | luminescence at 10 µM | AID 642, 2007;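 active = luminescence in either of two replicates above the same-plate mean plus 3 SD of the low-dose dopamine control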
# D1 no dopamine: D1 receptor agonism without dopamine, confirmation, mechanism study for D1 allosteric modulator project, cell-based, HEK293 D1, CRE-luciferase, secondary assay 1; 0.8% of 1,900 active; luminescence, no dopamine; hits give high values; luminescence at 10 µM; shares compounds with D1 mod; AID 646, 2007; in the data active = luminescence above about 3900
# Isoprot counter: alters isoproterenol CRE-luciferase response in HEK293 cells; shares compounds with D1 mod; 63% of 2,200 active; calls only at 10 µM; HEK293 D1 CRE-luciferase, isoproterenol EC30 counter-screen;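 active = luminescence in either replicate above plate mean of wells with a partly effective reference agonist dose plus 3 SD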;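 also: isoproterenol raises cAMP through native beta-adrenoceptor Gs so signal bypasses D1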
# Hits are given with their value; . = inactive; / = no result shown; + = active, no number. Compounds with a hit are over-represented: about 7.2% of the library has one in this group of screens.
SMILES,M1 antag,DAT uptake mod,D1 mod,HEK293 NFkB inh,M1 ag,BAP1 inh,D1 PAM confirm,D1 no dopamine,Isoprot counter
O=C(NCc1ccc(F)cc1)C1CCN(C(=O)NCc2ccccc2)CC1,.,.,.,.,.,.,/,/,/
Nc1nc2n(n1)C(c1cccc(Cl)c1)CC(c1ccc(F)cc1)N2 (centres undefined),.,.,13,/,.,.,13312,/,+
COc1ccc(-c2nnc(SCC#CCO)o2)cc1OC,.,.,15,.,.,.,16500,.,+
CCOC(=O)c1c(C)oc2ccc(N(C(=O)c3ccncc3)S(=O)(=O)c3cccc([N+](=O)[O-])c3)cc12,/,/,/,/,/,.,/,/,/
O=C1CC(c2ccsc2)c2cc3c(cc2N1)OCCO3 (centres undefined),.,.,5.8,.,.,.,14472,.,.
C=CCn1c(SCc2ccc(Cl)cc2)nc2c1c(=O)[nH]c(=O)n2C,.,.,2.9,.,.,/,8180,.,+
CCCCCc1c(C)nc(N2CCc3ccccc3C2)[nH]c1=O,.,.,.,.,.,.,/,/,/
COc1ccc(-n2nc3cc(C)c(NC(=O)c4cccc([N+](=O)[O-])c4C)cc3n2)cc1,/,/,/,/,/,.,/,/,/
Cc1cc2nn(-c3ccccc3)nc2cc1NC(=O)c1ccc([N+](=O)[O-])cc1Cl,/,/,/,/,/,.,/,/,/
Cn1nnnc1SCC(=O)Nc1nc(-c2ccccc2)c(-c2ccccc2)o1,.,.,3.7,.,.,.,9488,.,.
COc1cccc(C(=O)NCc2n[nH]c(=S)n2-c2ccc(Br)cc2)c1,/,/,/,/,/,.,/,/,/
COc1ccc(S(=O)(=O)Nc2ccccc2C(F)(F)F)cc1,.,.,.,.,.,.,/,/,/
O=C(Oc1ccc(N(C(=O)c2ccncc2)S(=O)(=O)c2ccccc2)c2ccccc12)c1ccncc1,/,/,/,/,/,.,/,/,/
Cc1cc(C)n(-c2ncc(-c3ccccc3)nn2)n1,.,.,4.5,.,.,.,6696,/,.
CC(C)(C)C1CCc2onc(C(=O)NC3CCCC3)c2C1 (centres undefined),.,.,.,.,.,.,/,/,/
Cc1cc(C)n(-c2nc3c(c(=O)[nH]c(=O)n3C)n2C)n1,.,.,1.8,.,.,.,.,.,.
O=C(NCc1cccs1)C1CC(c2ccccc2O)=NO1 (centres undefined),.,/,2.8,.,.,.,6344,.,.
CSc1oc(-c2ccco2)nc1S(=O)(=O)c1ccc(F)cc1,.,.,3.43,.,.,.,11924,.,.
CC1Cc2ccccc2N1C(=O)CSc1nc2cc3c(cc2cc1C#N)OCO3 (centres undefined),.,.,5.1,.,.,.,13756,.,+
O=[N+]([O-])c1cc(Cl)ccc1NCCCNS(=O)(=O)c1ccc(Cl)cc1,/,/,/,/,/,.,/,/,/
Cc1cc(C)nc(SCC(=O)Nc2ncc3c(n2)CC(C)(C)CC3=O)n1,.,.,5.3,.,.,.,7004,.,.
CC(CSc1nc2ccccc2s1)Cn1c(N2CCCC2)nc2c1c(=O)[nH]c(=O)n2C (centres undefined),.,.,2.5,.,.,.,13288,/,+
Cc1cc(C)n(-c2nc(NCc3cccnc3)c3c4c(sc3n2)COC(C)(C)C4)n1,.,.,3,.,.,.,14976,.,+
CC(Cl)=CCSc1nc2c(c(=O)[nH]c(=O)n2C)n1Cc1cccc(Br)c1,/,/,/,/,/,.,/,/,/

# Bioassay records as filed in PubChem BioAssay.
